In ChEMBL document CHEMBL1128527, “Modification of receptor selectivity and functional activity in cholecystokinin peptoid ligands” (J Med Chem, 1995):
Activity calls are given as the source filed them. No cut-off for these calls is given here. Numbered stars: 1 amine (or outer) side, 2 acyl side, 3 side chain; on linkers, the order of the positions; unused ones are H or OH. Square brackets hold non-standard residues; d marks the D form. Side chains are listed from the residue outwards. Peptide text beside a SMILES is read from it. * marks the point of attachment. NMeF = CN[C@@H](Cc1ccccc1)C(=O)O; NH(2-Me-phenyl) = Cc1ccccc1N*; CO = O=C([*:1])[*:2]

Tests used:
Rattus norvegicus [1] = assay: The compound was evaluated for the maximal reduction in feeding achieved at 1 uM/kg dose(ip); format: functional; details: in the assay text read “0.5 umol/kg” for “1 uM/kg”
Rattus norvegicus [2] = assay: The compound was evaluated for the dose(ip) required to achieve half-maximal inhibition of feeding at 30 min in rats; format: functional; details: 0.5 h
Outline: (§1)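 Male Long-Evans rats (225–300 g) conditioned 2 weeks to a liquid diet. Animals fasted 100 min, then given test compound ip in propylene glycol (1 mL/kg) followed at once by an oral saline preload (8 mL/kg). Diet offered 20 min later and intake measured at 30 min. ED50 is the dose giving half-maximal inhibition; 8–10 rats per dose, normalized to each rat's pretreatment-day response.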

Cavia porcellus [3] = organism: Cavia porcellus; assay: mCCK-8 contraction induced by 30 uM in vitro, normalized to CCK-8 (1 uM); format: functional
Outline: (§2)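 Isolated guinea pig gallbladder. Contraction produced by test compound at 30 μM is expressed relative to CCK-8 (1 μM).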

Cavia porcellus [4] = organism: Cavia porcellus; assay: mCCK-8 contraction induced by 30 uM in vitro, normalized to CCK-8 (1 uM); IA = 'inactive'; format: functional; outline: as §2
[5] = molecular target: T1, Gastrin/cholecystokinin type B receptor (Homo sapiens, UniProt P32239)
T1 sequence (P32239 whole entry): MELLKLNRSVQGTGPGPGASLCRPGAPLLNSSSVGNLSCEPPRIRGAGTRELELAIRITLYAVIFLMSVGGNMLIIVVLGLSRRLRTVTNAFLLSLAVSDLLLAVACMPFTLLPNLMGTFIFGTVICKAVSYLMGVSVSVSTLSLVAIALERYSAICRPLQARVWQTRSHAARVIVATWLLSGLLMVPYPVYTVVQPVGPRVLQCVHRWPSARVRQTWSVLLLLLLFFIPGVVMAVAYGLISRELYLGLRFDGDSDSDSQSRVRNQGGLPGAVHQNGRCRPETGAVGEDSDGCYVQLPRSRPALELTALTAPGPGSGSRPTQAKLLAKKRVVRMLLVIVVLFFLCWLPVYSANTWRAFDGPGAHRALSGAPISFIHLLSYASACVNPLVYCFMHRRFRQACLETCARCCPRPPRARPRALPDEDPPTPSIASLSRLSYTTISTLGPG

[6] = molecular target: T2, Cholecystokinin receptor type A (Homo sapiens, UniProt P32238); assay: In vitro displacement of [125I]BH-CCK-8 from cDNA of human Cholecystokinin type A receptor expressed in CHO-K1 cells; format: cell-based
T2 sequence (P32238 whole entry): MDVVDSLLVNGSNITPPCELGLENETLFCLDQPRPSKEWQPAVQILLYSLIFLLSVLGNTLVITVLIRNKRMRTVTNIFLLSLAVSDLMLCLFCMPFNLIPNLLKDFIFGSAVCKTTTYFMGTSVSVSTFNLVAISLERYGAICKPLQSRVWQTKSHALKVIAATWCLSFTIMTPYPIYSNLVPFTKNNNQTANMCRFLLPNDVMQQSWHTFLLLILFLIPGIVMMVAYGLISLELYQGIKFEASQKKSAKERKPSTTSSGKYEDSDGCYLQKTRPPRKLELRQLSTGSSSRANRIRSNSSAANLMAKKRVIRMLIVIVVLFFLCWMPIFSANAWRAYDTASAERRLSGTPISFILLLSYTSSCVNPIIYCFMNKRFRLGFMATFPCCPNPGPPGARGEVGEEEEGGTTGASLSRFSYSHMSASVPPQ

Cavia porcellus [7] = organism: Cavia porcellus; assay: The compound was evaluated for the pKB, single dose pA2 against Cholecystokinin type A receptor in guinea pig gallbladder; format: functional
Outline: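 Isolated guinea pig gallbladder. Antagonism against CCK-8 is expressed as pKB, a single-dose pA2.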

[8] = molecular target: T3, Gastrin/cholecystokinin type B receptor (Homo sapiens) (UniProt P32239)
T3 sequence (whole entry): T1 sequence (P32239 whole entry)

[9] = molecular target: T2, Cholecystokinin receptor type A; assay: Compound was evaluated for the [Ca2+] mobilization innstably transfected CHO-K1 cell lines expressing human Cholecystokinin type A receptor; format: cell-based
Cavia porcellus [10] = organism: Cavia porcellus; assay: The compound was evaluated for contraction as % of CCK-8 maximum against Cholecystokinin type A receptor in guinea pig gallbladder
[11] = molecular target: T1, Gastrin/cholecystokinin type B receptor; assay: Compound was evaluated for the [Ca2+] mobilization innstably transfected CHO-K1 cell lines expressing human Cholecystokinin type B receptor; format: cell-based
Cavia porcellus [12] = organism: Cavia porcellus; assay: In vitro concentration required to induce contraction of isolated GPGB; format: functional
Outline: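 Isolated guinea pig gallbladder contraction. pEC50 (−log EC50 ± SD) assayed in triplicate.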

Rattus norvegicus [13] = assay: Compound was evaluated for the maximal reduction in feeding achieved at 1 uM/kg dose(ip); format: functional
Outline: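 Conditioned male Long-Evans rats fasted 100 min, dosed ip at 1 μmol/kg in propylene glycol (1 mL/kg), then given an oral saline preload (0.9%, 8 mL/kg). Liquid diet offered 20 min later. Maximal reduction of feeding is the mean of 8–10 animals, normalized to the vehicle pretreatment-day intake.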

Rattus norvegicus [14] = assay: Compound was evaluated for the dose(ip) required to achieve half-maximal inhibition of feeding at 30 min in rats.; format: functional; details: 0.5 h; outline: as §1
Cavia porcellus [15] = organism: Cavia porcellus; assay: mCCK-8 contraction induced by 30 uM in vitro, normalized to CCK-8 (1 uM); IA ='inactive'; format: functional; outline: as §2
[16] = molecular target: T4, Cholecystokinin receptor type A (Cavia porcellus) (UniProt Q63931); assay: The compound was evaluated for the contraction as % of CCK-8 maximum against Cholecystokinin type A receptor in guinea pig gallbladder
T4 sequence (whole entry): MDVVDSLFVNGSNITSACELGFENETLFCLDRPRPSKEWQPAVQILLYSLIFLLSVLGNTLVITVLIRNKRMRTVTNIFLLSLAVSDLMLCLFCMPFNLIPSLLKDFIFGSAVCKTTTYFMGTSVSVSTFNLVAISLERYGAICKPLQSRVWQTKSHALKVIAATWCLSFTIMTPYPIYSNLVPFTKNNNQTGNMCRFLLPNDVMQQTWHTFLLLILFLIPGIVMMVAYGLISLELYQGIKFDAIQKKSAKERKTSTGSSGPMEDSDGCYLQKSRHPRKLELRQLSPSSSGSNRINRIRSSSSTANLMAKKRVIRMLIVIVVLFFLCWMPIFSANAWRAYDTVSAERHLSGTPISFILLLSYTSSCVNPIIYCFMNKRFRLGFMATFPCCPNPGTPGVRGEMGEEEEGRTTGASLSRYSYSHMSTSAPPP

Rattus norvegicus [17] = assay: Compound was evaluated for the dose(ip) required to achieve half-maximal inhibition of feeding at 30 min in rats; format: functional; details: 0.5 h; outline: as §1

CSCC[C@H](NC(=O)[C@H](Cc1ccc(OS(=O)(=O)O)cc1)NC(=O)[C@@H](N)CC(=O)O)C(=O)NCC(=O)N[C@@H](Cc1c[nH]c2ccccc12)C(=O)N[C@@H](CCSC)C(=O)N[C@@H](CC(=O)O)C(=O)N[C@@H](Cc1ccccc1)C(N)=O [SINCALIDE]
max inhibition (Rattus norvegicus [1]): 95% | ED50 (Rattus norvegicus [2]): 0.027 µmol/kg | Activity (Cavia porcellus [3]): 100%

Cc1ccccc1NC(=O)NCCCC[C@@H](CNC(=O)CCC(=O)O)NC(=O)[C@@](C)(Cc1c[nH]c2ccccc12)NC(=O)OC1C2CC3CC(C2)CC1C3 (stereo not given in full)
Activity (Cavia porcellus [4]): inactive | IC50 [5]: 0.224 µM | IC50 [6]: 0.0603 µM | pKB (Cavia porcellus [7]): 7

Cc1ccccc1NC(=O)NCCCC[C@H](CNC(=O)[C@@](C)(Cc1c[nH]c2ccccc12)NC(=O)OC1C2CC3CC(C2)CC1C3)NC(=O)CCC(=O)O (stereo not given in full)
pKB [8]: 7.7 | EC50 [9]: 0.00316 µM | IC50 [5]: 0.02 µM | contraction, % of CCK-8 max (Cavia porcellus [10]): 72% | EC50 [11]: 2.51 µM | EC50 (Cavia porcellus [12]): 0.0275 µM | IC50 [6]: 0.012 µM | Max inhibition (Rattus norvegicus [13]): 59% | ED50 (Rattus norvegicus [14]): 0.03 µmol/kg

Cc1ccccc1NC(=O)NCCCC[C@H](CNC(=O)[C@](C)(Cc1c[nH]c2ccccc12)NC(=O)OC1C2CC3CC(C2)CC1C3)NC(=O)CCC(=O)O (stereo not given in full)
IC50 [5]: 0.178 µM | contraction, % of CCK-8 max (Cavia porcellus [10]): 83% | EC50 (Cavia porcellus [12]): 0.832 µM | IC50 [6]: 0.229 µM

Cc1ccccc1NC(=O)NCCCC[C@@H](CNC(=O)CCC(=O)O)NC(=O)[C@](C)(Cc1c[nH]c2ccccc12)NC(=O)OC1C2CC3CC(C2)CC1C3 (stereo not given in full)
IC50 [5]: 7.08 µM | Activity (Cavia porcellus [15]): inactive | IC50 [6]: 0.724 µM

C[C@](Cc1c[nH]c2ccccc12)(NC(=O)OC1[C@H]2C[C@@H]3C[C@@H](C[C@H]1C3)C2)C(=O)NC[C@H](NC(=O)CCC(=O)O)c1ccccc1 (stereo not given in full) [CI-988]
Activity (Cavia porcellus [3]): 24%

CC(=O)N[C@@H](Cc1c[nH]c2ccccc12)C(=O)N[C@@H](CCCCNC(=O)Nc1ccccc1C)C(=O)N[C@@H](CC(=O)O)C(=O)N(C)[C@@H](Cc1ccccc1)C(N)=O (Ac-WK([CO-NH(2-Me-phenyl)])D[NMeF]-NH2)
EC50 [9]: 0.00398 µM | contraction, % of CCK-8 max [16]: 105% | ED50 (Rattus norvegicus [17]): 0.01 µmol/kg | EC50 (Cavia porcellus [12]): 0.00158 µM | IC50 [6]: 0.02 µM | max inhibition (Rattus norvegicus [13]): 67%
